Entries after “also recorded” stand apart in the source; their conditions may differ. One block for each molecule: values may come before it.
Legend:
[1] = Brain penetration of PARP inhibitors in mice; type: in vivo, male C57 mice; conditions: for Kp: po, AUC1-4h
[2] = system: MDA-MB-436 breast cancer xenograft; experiment: MDA-MB-436 breast cancer xenograft efficacy; type: in vivo, BALB/c nude mice; conditions: for tumor relapse at day 89: two months after treatment terminated
How it was run: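 MDA-MB-436 cells at 2.5 × 10⁷ cells/mL in 1:1 PBS/Matrigel, implanted subcutaneously in the right front flank of 6–8-week female BALB/c nude mice. At ~130 mm³, mice stratified into six groups of nine. Oral BID dosing for 28 days: vehicle (0.5% methylcellulose), test compound from 1.6 mg/kg, or a comparator PARP inhibitor at 25 or 50 mg/kg. Tumours followed to day 89.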

P-gp = P-gp (Homo sapiens, UniProt P08183); experiment: P-gp efflux activity in MDCKII-MDR1 cell monolayer; type: in vitro ADME; conditions: 1 µM and 10 µM; ER > 2 and decrease to < 50% with inhibitor suggests substrate
Sequence of P-gp (P08183 whole entry): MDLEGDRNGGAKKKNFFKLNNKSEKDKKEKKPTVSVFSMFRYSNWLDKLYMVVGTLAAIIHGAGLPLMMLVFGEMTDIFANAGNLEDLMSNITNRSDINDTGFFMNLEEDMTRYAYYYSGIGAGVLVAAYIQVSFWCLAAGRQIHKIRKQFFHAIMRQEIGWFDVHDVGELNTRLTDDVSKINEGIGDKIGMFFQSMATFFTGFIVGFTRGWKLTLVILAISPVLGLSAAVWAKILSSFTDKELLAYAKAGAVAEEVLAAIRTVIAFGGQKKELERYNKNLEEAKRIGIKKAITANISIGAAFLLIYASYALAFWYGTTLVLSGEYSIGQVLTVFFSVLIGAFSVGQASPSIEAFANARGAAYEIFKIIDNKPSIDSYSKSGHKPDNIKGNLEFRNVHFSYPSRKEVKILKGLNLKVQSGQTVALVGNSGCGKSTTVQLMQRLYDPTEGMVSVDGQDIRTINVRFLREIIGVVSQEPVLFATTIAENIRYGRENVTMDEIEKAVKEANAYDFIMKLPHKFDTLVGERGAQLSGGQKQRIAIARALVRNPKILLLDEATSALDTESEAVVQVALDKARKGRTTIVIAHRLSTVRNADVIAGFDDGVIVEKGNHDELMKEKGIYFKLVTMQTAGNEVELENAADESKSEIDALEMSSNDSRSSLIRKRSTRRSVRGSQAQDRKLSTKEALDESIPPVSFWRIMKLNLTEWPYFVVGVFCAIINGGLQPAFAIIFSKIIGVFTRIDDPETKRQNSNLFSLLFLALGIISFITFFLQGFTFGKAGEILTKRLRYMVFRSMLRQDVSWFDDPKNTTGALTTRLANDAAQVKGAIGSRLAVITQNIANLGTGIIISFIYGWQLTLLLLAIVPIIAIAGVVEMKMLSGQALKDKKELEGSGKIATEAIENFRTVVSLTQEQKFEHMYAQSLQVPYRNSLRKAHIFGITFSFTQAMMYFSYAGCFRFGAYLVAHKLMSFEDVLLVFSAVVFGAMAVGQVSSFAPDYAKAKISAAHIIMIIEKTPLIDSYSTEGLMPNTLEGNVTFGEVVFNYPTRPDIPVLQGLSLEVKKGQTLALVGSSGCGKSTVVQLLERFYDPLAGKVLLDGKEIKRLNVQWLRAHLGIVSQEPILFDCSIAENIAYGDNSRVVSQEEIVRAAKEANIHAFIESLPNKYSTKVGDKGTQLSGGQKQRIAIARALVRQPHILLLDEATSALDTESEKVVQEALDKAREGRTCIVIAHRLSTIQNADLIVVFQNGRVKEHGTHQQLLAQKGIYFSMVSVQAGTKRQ

[3] = system: PARylation in MDA-MB-436 xenograft tumors; experiment: PK/PD in MDA-MB-436 xenograft; type: in vivo, mice; conditions: single dose 5.45, first 12 h
[4] = PK/PD in MDA-MB-436 xenograft; type: in vivo, mice; conditions: BALB/c nude, mouse, tumor, oral, 5.45 mg/kg
[5] = system: PARylation in brain tumors, intracranial H209 xenograft; experiment: Brain penetration and PD in intracranial H209 xenograft; type: in vivo, mice; conditions: single dose 3 mg/kg p.o., 4 h after treatment
[6] = system: intracellular PARP activity in H2O2-treated GL261 cells; experiment: Inhibition of H2O2-induced PAR synthesis; type: cell-based, murine; conditions: Mus musculus, GL261, read-out: IC50 of intracellular PARP activity
How it was run: (§1)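 Cells seeded at 5000/well in DMEM with 10% FBS. After 4 h, test compound added as eight serial dilutions (0.02–200 nM final) in 0.1% DMSO for 18 h. DNA damage induced with 200 μM H₂O₂ at 37 °C for 5 min. Cells fixed in ice-cold methanol at −20 °C and stained overnight at 4 °C with anti-PAR mAb, Alexa 488 secondary and DAPI. Nuclear PAR intensity imaged; IC50 taken from residual activity.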

[7] = QWBA tissue distribution of [14C] pamiparib; type: in vivo, Long-Evans rats; conditions: rats, single oral 5 mg/kg, 24 h post treatment
PK study in healthy mice = type: in vivo, Mouse
How it was run: (§2)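 Healthy animals given a single dose. Mouse: 10 mg/kg p.o. or 1 mg/kg i.v. Rat: 5 mg/kg p.o. or 2 mg/kg i.v. Dog: 2 mg/kg p.o. or 1 mg/kg i.v. Plasma deproteinised with acetonitrile containing internal standard and centrifuged at 14,000 rpm for 8 min. Drug measured by LC–MS/MS. Dosing solutions analysed to confirm the actual dose given.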

Human BCRP = Human BCRP (Homo sapiens, UniProt Q9UNQ0); experiment: ATP-dependent uptake activity, BCRP substrate test; type: in vitro ADME; conditions: 0.5 μM to 30 μM; uptake ratio ≥ 2-fold is positive
Sequence of Human BCRP (Q9UNQ0 whole entry): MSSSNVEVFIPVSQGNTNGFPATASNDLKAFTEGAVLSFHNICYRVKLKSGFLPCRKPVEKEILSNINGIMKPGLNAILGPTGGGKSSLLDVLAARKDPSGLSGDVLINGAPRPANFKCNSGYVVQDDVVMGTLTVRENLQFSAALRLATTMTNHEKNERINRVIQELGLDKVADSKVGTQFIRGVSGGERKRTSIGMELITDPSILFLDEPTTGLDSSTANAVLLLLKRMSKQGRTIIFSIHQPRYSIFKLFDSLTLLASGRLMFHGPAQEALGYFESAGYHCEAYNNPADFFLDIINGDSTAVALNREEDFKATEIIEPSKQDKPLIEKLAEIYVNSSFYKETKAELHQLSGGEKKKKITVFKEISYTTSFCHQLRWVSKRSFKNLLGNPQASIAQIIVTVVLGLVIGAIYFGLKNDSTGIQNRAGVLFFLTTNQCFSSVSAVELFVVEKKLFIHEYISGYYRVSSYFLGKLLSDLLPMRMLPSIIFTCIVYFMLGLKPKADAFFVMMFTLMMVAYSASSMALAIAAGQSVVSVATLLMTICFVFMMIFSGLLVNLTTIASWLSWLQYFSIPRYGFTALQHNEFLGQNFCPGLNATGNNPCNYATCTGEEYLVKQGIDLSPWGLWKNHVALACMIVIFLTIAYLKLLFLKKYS

[8] = system: intracranial H209 xenograft; experiment: Intracranial H209 xenograft survival; type: in vivo, BALB/c nude mice; conditions: pamiparib 3 mg/kg BID day 1–21, 29–49; TMZ 50 mg/kg; combination TMZ 50 mg/kg plus pamiparib 0.75 mg/kg BID
PK study in dog = type: in vivo
How it was run: as §2

PK study in rat = type: in vivo
How it was run: as §2

[9] = Brain penetration after intravenous administration, Kpuu; type: in vivo, SD rats; conditions: male, Sprague-Dawley, rat, brain and plasma (unbound), 1 mg/kg
[10] = system: GL261 syngeneic intracranial glioma; experiment: GL261 syngeneic intracranial glioma model survival; type: in vivo, Mice; conditions: single agent 9 mpk
[11] = system: intracellular PAR levels in HeLa cells; experiment: Inhibition of H2O2-induced PAR synthesis; type: cell-based; conditions: Homo sapiens, 18 h, read-out: IC50 of intracellular PARP activity
[12] = system: intracellular PARP activity in H2O2-treated SF-295 cells; experiment: Inhibition of H2O2-induced PAR synthesis; type: cell-based; conditions: Homo sapiens, SF-295, read-out: IC50 of intracellular PARP activity
How it was run: as §1

DMS153 = experiment: Pamiparib and TMZ combination, anti-proliferation; type: cell-based; conditions: Homo sapiens, DMS-153, read-out: EC50 of TMZ single agent
U251 = experiment: Pamiparib and TMZ combination, anti-proliferation; type: cell-based; conditions: Homo sapiens, U-251, read-out: EC50 of TMZ single agent
NCI-H2286 = experiment: Pamiparib and TMZ combination, anti-proliferation; type: cell-based; conditions: Homo sapiens, NCI-H2286, read-out: EC50 of TMZ single agent
NCI-H1048 = experiment: Pamiparib and TMZ combination, anti-proliferation; type: cell-based; conditions: Homo sapiens, NCI-H1048, read-out: EC50 of TMZ single agent
NCI-H1436 = experiment: Pamiparib and TMZ combination, anti-proliferation; type: cell-based; conditions: Homo sapiens, NCI-H1436, read-out: EC50 of TMZ single agent
SF-295 = experiment: Pamiparib and TMZ combination, anti-proliferation; type: cell-based; conditions: Homo sapiens, SF-295, read-out: EC50 of TMZ single agent
NCI-H69 = experiment: Pamiparib and TMZ combination, anti-proliferation; type: cell-based; conditions: Homo sapiens, NCI-H69, read-out: EC50 of TMZ single agent
U-118MG = experiment: Pamiparib and TMZ combination, anti-proliferation; type: cell-based; conditions: Homo sapiens, read-out: EC50 of TMZ single agent
U87-MG = experiment: Pamiparib and TMZ combination, anti-proliferation; type: cell-based; conditions: Homo sapiens, U-87 MG, read-out: EC50 of TMZ single agent
[13] = system: intracranial H209-TR xenografts; experiment: Intracranial H209-TR xenograft survival; type: in vivo, BALB/c nude mice; conditions: same treatment schedule as intracranial H209
SNB-19 = experiment: Pamiparib and TMZ combination, anti-proliferation; type: cell-based; conditions: Homo sapiens, SNB-19, read-out: EC50 of TMZ single agent
SF-539 = experiment: Pamiparib and TMZ combination, anti-proliferation; type: cell-based; conditions: Homo sapiens, SF-539, read-out: EC50 of TMZ single agent
T98G = experiment: Pamiparib and TMZ combination, anti-proliferation; type: cell-based; conditions: Homo sapiens, read-out: EC50 of TMZ single agent
LN-229 = experiment: Pamiparib and TMZ combination, anti-proliferation; type: cell-based; conditions: Homo sapiens, LN-229, read-out: EC50 of TMZ single agent
NCI-H2227 = experiment: Pamiparib and TMZ combination, anti-proliferation; type: cell-based; conditions: read-out: EC50 of TMZ single agent
NCI-H209 = experiment: Pamiparib and TMZ combination, anti-proliferation; type: cell-based; conditions: Homo sapiens, NCI-H209, read-out: EC50 of TMZ single agent
[14] = male, C57, mouse, brain and plasma, Brain/Plasma, single p.o. dose: Pamiparib 10, Talazoparib 3, Olaparib 50, Niraparib 50 mg/kg
[15] = single p.o. dose: Pamiparib 10, Talazoparib 3, Olaparib 50, Niraparib 50 mg/kg
[16] = mouse, plasma, intravenous, 1 mg/kg
[17] = Rat, 5 mg/kg p.o. or 2 mg/kg i.v.

- Kp at 1 h ([1]; male, C57, mouse, brain and plasma, oral, Brain/Plasma, concentration, 1 h, single p.o. dose: Pamiparib 10, Talazoparib 3, Olaparib 50, Niraparib 50 mg/kg): 0.06
- Kp at 2 h ([1]; male, C57, mouse, brain and plasma, oral, Brain/Plasma, concentration, 2 h, single p.o. dose: Pamiparib 10, Talazoparib 3, Olaparib 50, Niraparib 50 mg/kg): 0.08
- Kp at 4 h ([1]; male, C57, mouse, brain and plasma, oral, Brain/Plasma, concentration, 4 h, single p.o. dose: Pamiparib 10, Talazoparib 3, Olaparib 50, Niraparib 50 mg/kg): 0.14
- Kp [1, 14]: 0.09
- AUC1-4h, Brain [1, 15]: 1849 ng·h/g
Compound: NC(=O)c1cccc2cn(-c3ccc([C@@H]4CCCNC4)cc3)nc12 [Niraparib, niraparib]

- AUC1-4h, Brain [1, 15]: 56 ng·h/g
Compound: O=C(c1cc(Cc2n[nH]c(=O)c3ccccc23)ccc1F)N1CCN(C(=O)C2CC2)CC1 [Olaparib, olaparib, reference compound]
- objective responses ([2]; olaparib high-dose group (50 mg/kg, BID)): 100%
- tumor relapse at day 89 ([2]; olaparib 25 mg/kg BID): tumor relapse was observed

Compound: C[C@]12CCCN1CC1=NNC(=O)c3cc(F)cc4[nH]c2c1c34 [Pamiparib]
- drug concentration in brain ([1]; maintained for 4 h post treatment): > 100 ng/g
- Kp [1, 14]: 0.18
- AUC1-4h, Brain [1, 15]: 820 ng·h/g
- P-gp substrate assessment (P-gp): not a substrate of P-gp or BCRP
- intra-tumor concentration [3]: > 0.5 µmol/kg
- concentration at 4 h [4]: ~800 nM
- inhibition of PARylation in brain tumors [5]: complete inhibition of PARylation; also recorded: completely inhibited
- IC50 [6]: 0.00025 µM
- drug concentration in the brain as share of the detected plasma level [7]: approximately 20%
- AUC 0-inf/Dose (PK study in healthy mice; Mouse, 10 mg/kg p.o. or 1 mg/kg i.v.): 552 ± 194 ng.h/mL per mg/kg
- half-life (PK study in healthy mice; mouse, plasma): 3.2 ± 0.5 h
- Vd (PK study in healthy mice; [16]): 5.7 ± 0.5 L/kg
- clearance (PK study in healthy mice; [16]): 29.9 ± 2.4 mL/min/kg
- bioavailability (PK study in healthy mice; mouse, plasma, oral): 99 ± 35%
- BCRP substrate assessment (Human BCRP): not a substrate of P-gp or BCRP
- median survival [8]: 26.5 days
- AUC 0-inf/Dose (PK study in dog; Dog, 2 mg/kg p.o. or 1 mg/kg i.v.): 800 ± 95 ng.h/mL per mg/kg
- half-life (PK study in dog; dog, plasma): 3.6 ± 1.9 h
- Vd (PK study in dog; dog, plasma, intravenous, 1 mg/kg): 2.1 ± 0.2 L/kg
- bioavailability (PK study in dog; dog, plasma, oral): 73 ± 4%
- AUC 0-inf/Dose (PK study in rat; [17]): 694 ± 124 ng.h/mL per mg/kg
- clearance (PK study in rat; [17]): 22.7 ± 2.8 mL/min/kg
- half-life (PK study in rat; rat, plasma): 5.5 ± 0.8 h
- Vd (PK study in rat; rat, plasma, intravenous, 2 mg/kg): 6.9 ± 0.7 L/kg
- bioavailability (PK study in rat; rat, plasma, oral): 94 ± 17%
- Kp [9]: 0.158
- median survival [10]: 21 days
- IC50 [11]: 0.00024 µM
- objective responses ([2]; day 29, lowest dose 1.6 mg/kg BID): 100%
- objective responses (PR plus CR) ([2]; day 29, pamiparib oral, BID for 28 days, doses from 1.6 mg/kg): 100%
- tumor relapse at day 89 ([2]; pamiparib lowest dose 1.6 mg/kg): tumor relapse was observed
- IC50 [12]: 0.00017 µM

Compound: Cn1nnc2c(C(N)=O)ncn2c1=O [TMZ, Temozolomide]
- EC50 (DMS153): 60 µM
- EC50 (U251): 32 µM
- EC50 (NCI-H2286): 182 µM
- EC50 (NCI-H1048): 153 µM
- EC50 (NCI-H1436): > 300 µM
- EC50 (SF-295): > 300 µM
- EC50 (NCI-H69): 15 µM
- EC50 (U-118MG): > 300 µM
- EC50 (U87-MG): > 300 µM
- median survival [13]: 24 days
- EC50 (SNB-19): > 300 µM
- EC50 (SF-539): 80 µM
- EC50 (T98G): > 300 µM
- median survival [8]: 75 days
- EC50 (LN-229): > 300 µM
- EC50 (NCI-H2227): 576 µM
- EC50 (NCI-H209): 63 µM

- AUC1-4h, Brain [1, 15]: 85 ng·h/g
Compound: Cn1ncnc1[C@H]1c2n[nH]c(=O)c3cc(F)cc(c23)N[C@@H]1c1ccc(F)cc1 [Talazoparib, talazoparib]

From paper PMC7350150 (Neoplasia (New York, N.Y.), 2020)
